Drawing on ChEMBL document CHEMBL4513216, “Probing the Open Global Health Chemical Diversity Library for Multistage-Active Starting Points for Next-Generation Antimalarials” (ACS Infect Dis, 2020), this text covers cytotoxicity for 97 molecules.

The nature of this data set: Toxicity liver stage against HepG2, at 10uM. The data set is classed as cell-based. Also on record: test concentration 10 uM, cell line HepG2-A16-CD81EGFP. The settings on record: human, HepG2-A16-CD81EGFP cells; read-out: INHIBITION
A digest of the protocol: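 Uninfected HepG2-A16-CD81EGFP cells, 3 × 10^3 per well, 1536-well, plated on prespotted compound at 10 μM final, parasite-free screening media added to match infected plates; puromycin 10 μM positive, DMSO 0.5% negative; run in parallel with 48 h PbLuc assay at 37 °C, 5% CO2; viability by CellTiter-Glo luminescence, normalized to controls.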
On to `COC(=O)c1cccc(C(=O)N(C)Cc2cccc(O)c2)c1`, for which the cytotoxicity at 10 µM came to 9.85%.

As for `CCn1cnc2c(cnn2-c2cccc(C)c2C)c1=O`, the cytotoxicity at 10 µM was -17.9%.

With `Cc1ccc(CN2CCC3(CCCN3C(=O)C(C)C)CC2)o1`, the cytotoxicity at 10 µM is -5.9%.

Regarding `CN(C)C(=O)N1CCC2(CC1)C(=O)N(CC1CCOC1)c1ccccc12` (configuration not stated), the cytotoxicity at 10 µM stood at 6.68%.

With `CCOCc1nn(C)c2c1CN(C(=O)c1ccno1)CC2`, the cytotoxicity at 10 µM is 8.61%.

As to `COCCNC(=O)Cn1c(-c2cccc(F)c2)nc(C)c(CCO)c1=O`, the cytotoxicity at 10 µM is -2.37%.

Regarding `CC(=O)Nc1nc(-c2ccc(C)c(C)c2)c[nH]1`, the cytotoxicity at 10 µM was -19.3%.

Turning to `O=c1cc(-c2ccc(F)cc2)nc2n1CCCCC2`, the cytotoxicity at 10 µM was -1.91%.

Regarding `O=C(c1cnc2ccc(Cl)cc2c1NCc1ccco1)N1CCCCC1`, the cytotoxicity at 10 µM stood at 4.38%.

Consider `CC(=O)N1CCN(c2ccc3ccc(C(=O)NC4CCCC4)cn23)CC1`, for which the cytotoxicity at 10 µM was determined as 8.15%.

For the molecule `CC(C(=O)O)n1nc(C(F)(F)F)c(Cl)c1C1CC1` (configuration not stated), the cytotoxicity at 10 µM stood at 2.01%.

With `CNc1nnc(CCn2nc(C)c(Br)c2C)s1`, the cytotoxicity at 10 µM was 2.83%.

On to `COc1c(C2CC(=O)Nc3[nH]ncc32)cc2c(c1OC)OCO2` (configuration not stated), for which the cytotoxicity at 10 µM stood at 3.66%.

`FC(F)(F)c1cc(C2CCCN(c3ncccn3)C2)n2ccnc2n1` (configuration not stated): the cytotoxicity at 10 µM was determined as 10.4%.

Consider `Cc1cc(O)n2nc(C3CCN(C(=O)c4ccccn4)CC3)cc2n1`, for which the cytotoxicity at 10 µM was -3.36%.

With `CC1(C(=O)N2CCOCC2)CN(CC2CCOCC2)CCO1` (configuration not stated), the cytotoxicity at 10 µM was determined as 4.14%.

As for `c1cc(C2CN(C3CCCC3)C2)n[nH]1`, the cytotoxicity at 10 µM is 4%.

As for `CS(=O)(=O)NCC(=O)NC1CCCN(c2ccccn2)C1` (configuration not stated), the cytotoxicity at 10 µM was determined as 1.76%.

In the case of `CC1(C2CCN(CCCC(=O)O)CC2)CN(Cc2ccccc2)C(=O)O1` (configuration not stated), the cytotoxicity at 10 µM was -21.9%.

As for `Fc1ccc(N2CCOC(Cc3cccnc3)C2)cc1` (configuration not stated), the cytotoxicity at 10 µM was -16.3%.

Regarding `Cn1cc(C(=O)N2CCCC2c2[nH]ncc2C(N)=O)cn1` (configuration not stated), the cytotoxicity at 10 µM is -7.05%.

Take `CCC(=O)N1CCC(Cc2ccccc2-c2ccncc2)(C(N)=O)C1` (configuration not stated): the cytotoxicity at 10 µM is -25.3%.

For `Cc1cnc(Nc2nccnc2C2CCN(C)CC2)s1`, the cytotoxicity at 10 µM came out at 2.52%.

Take `Cn1cc(C2CCCN2C(=O)c2cnc(C3CC3)s2)cn1` (configuration not stated): the cytotoxicity at 10 µM is -2.05%.

With `CCCC(NC(=O)c1cnccn1)c1nnc2ccccn12` (configuration not stated), the cytotoxicity at 10 µM came to 11.1%.

Regarding `CC(C(=O)N1CCOCC1)S(=O)(=O)Cc1nc(C(C)(C)C)no1` (configuration not stated), the cytotoxicity at 10 µM was -3.82%.

For `c1ccc(CCN2CCC(OCC3CCCCO3)CC2)nc1` (configuration not stated), the cytotoxicity at 10 µM is -4.9%.

As to `O=C(NC1CCc2nccn2C1)c1ccc(NC2CC2)nc1` (configuration not stated), the cytotoxicity at 10 µM is 9.93%.

Regarding `CN1CC(NC(=O)Nc2cnn(-c3ccccc3Cl)c2)CCC1=O` (configuration not stated), the cytotoxicity at 10 µM is -1.54%.

Regarding `CC(CS(C)(=O)=O)N(C(=O)Nc1ccc(F)cc1F)C1CC1` (configuration not stated), the cytotoxicity at 10 µM amounted to 4.08%.

Take `CCC1CN(C(=O)Cc2coc(-c3ccccc3)n2)CCO1` (configuration not stated): the cytotoxicity at 10 µM was 3.06%.

Turning to `COC(=O)C(O)C1CCN(CCc2ccccn2)CC1` (configuration not stated), the cytotoxicity at 10 µM was -7.64%.

Turning to `Cc1noc(C)c1CN1CCN(C(=O)C(C(C)C)n2cncn2)CC1` (configuration not stated), the cytotoxicity at 10 µM worked out at 1.4%.

Turning to `COCC(NC(=O)c1cccnc1)c1cccc(C(F)(F)F)c1` (configuration not stated), the cytotoxicity at 10 µM was -12.9%.

Turning to `COC(=O)c1ccoc1CN(C)Cc1cc(OC)c(OC)cc1C`, the cytotoxicity at 10 µM is -1.06%.

Turning to `CCOc1ncccc1NC(=O)c1ccc(C(C)=O)s1`, the cytotoxicity at 10 µM is 2.99%.

On to `CCN(Cc1nc2c(cnn2C)c(=O)[nH]1)c1cccc(C)c1C`, for which the cytotoxicity at 10 µM was 1.66%.

`Cc1cnc(C(C)(C)NC(=O)NCc2ccon2)s1`: the cytotoxicity at 10 µM is -6.75%.

For `CCN1CCC(CNC(=O)c2cc(Cl)c[nH]2)CC1`, the cytotoxicity at 10 µM is -9.4%.

As for `CC(=O)N(Cc1noc(C)n1)C1CCN(CC(=O)N(C)C2CC2)C1` (configuration not stated), the cytotoxicity at 10 µM is -4.69%.

As to `CC(C)c1nsc(N2CCOCC2)n1`, the cytotoxicity at 10 µM was -11%.

For `CCOCCN1CCN(c2ccc(CN(C)C)cn2)CC1`, the cytotoxicity at 10 µM is -4.11%.

In the case of `Cc1cc(CN(C)C(=O)C2CC(c3cccc(F)c3)=NO2)no1` (configuration not stated), the cytotoxicity at 10 µM is 5.91%.

In the case of `CCC(CC)CS(=O)(=O)NC(=O)C1CCC1`, the cytotoxicity at 10 µM is -6.8%.

On to `Cc1nn(C)c2ncc(CN3CCN(c4ncccn4)CC3)cc12`, for which the cytotoxicity at 10 µM is -0.234%.

In the case of `COCCNC(=O)NCCCOC1CCCc2ccccc21` (configuration not stated), the cytotoxicity at 10 µM turned out to be 11.7%.

On to `CN(C)C(=O)COc1ccccc1CN1CCOC2(CCCC2)C1`, for which the cytotoxicity at 10 µM was -4.8%.

Take `COc1ccc(NC(=O)NCc2cccc(N(C)C)n2)c(Cl)c1`: the cytotoxicity at 10 µM worked out at 21.8%.

With `CCC(C)NS(=O)(=O)Cc1cccc(NC(=O)c2cc[nH]c2C)c1` (configuration not stated), the cytotoxicity at 10 µM was determined as 3.77%.

`Cc1noc(CNc2c(N3CCCC3)cccc2N2CCCC2)n1`: the cytotoxicity at 10 µM worked out at 0.184%.

Take `CCCNC(=O)c1ccc(-c2ccco2)[nH]c1=O`: the cytotoxicity at 10 µM was -5.68%.

As to `COc1ccc(-c2nc(CNC(C)Cn3cccn3)cs2)cc1` (configuration not stated), the cytotoxicity at 10 µM was 4.27%.

Turning to `CN(C)CCO[C@H]1CN(C(=O)c2ccc[nH]2)[C@@H]2COC[C@H]12`, the cytotoxicity at 10 µM is 5.06%.

As to `CN(C)C(=O)N1CCC2(CC(=O)N(c3cccc(C#N)c3)C2)C1` (configuration not stated), the cytotoxicity at 10 µM is 3.33%.

Turning to `NC(=O)c1ccc(C2CCCN2C(=O)CCn2nnc3ccccc32)s1` (configuration not stated), the cytotoxicity at 10 µM stood at 3.92%.

With `O=C(NCc1nc[nH]n1)c1cc(COc2cccc(F)c2)[nH]n1`, the cytotoxicity at 10 µM was -4.99%.

As for `Cc1ncsc1CCC(=O)NC1CCN(c2ncccc2C#N)CC1`, the cytotoxicity at 10 µM worked out at 0.84%.

On to `COc1ccccc1OC1CCN(C(=O)c2cnc(C)cc2C)CC1`, for which the cytotoxicity at 10 µM turned out to be 4.36%.

Take `CC1(C)CN(C(=O)c2ccccc2-n2cncn2)CC1(C)O` (configuration not stated): the cytotoxicity at 10 µM was -19.3%.

Take `CN1C(=O)C2(CCCN(C(=O)c3cccnc3O)C2)c2ccccc21` (configuration not stated): the cytotoxicity at 10 µM was -5.21%.

Take `C=C(C)COc1ccccc1CNCCc1cc(O)nc(C)n1`: the cytotoxicity at 10 µM is -1.6%.

Regarding `Cc1ccc(-c2ccnc(NC(C)c3c(C)n[nH]c3C)n2)c(C)n1` (configuration not stated), the cytotoxicity at 10 µM amounted to 4.51%.

As to `CN(C)CC1(O)CCCN(C(=O)c2ccccc2-n2cccn2)C1` (configuration not stated), the cytotoxicity at 10 µM was -20.6%.

On to `CCc1nc2c(c(NC3CC3)n1)CCN(C(=O)N1CCN(C)CC1)CC2`, for which the cytotoxicity at 10 µM is 0.445%.

Consider `CCn1nc(NC(=O)Cn2ccc(C(C)=O)n2)c2ccccc21`, for which the cytotoxicity at 10 µM is 12.8%.

Take `Cc1ccc(CN2CCC(n3cc(CN4CCC(O)CC4)nn3)CC2)s1`: the cytotoxicity at 10 µM is -3.53%.

Take `COC1CCN(c2cc(C(C)C)nc3ccnn23)C1` (configuration not stated): the cytotoxicity at 10 µM is 0.343%.

For the molecule `CC1CCN(CC(=O)N(Cc2ccccc2)Cc2nccs2)C1=O` (configuration not stated), the cytotoxicity at 10 µM is -0.0342%.

Regarding `CCc1ncc(C(=O)N2CCN(Cc3ncccc3C)CC2)cn1`, the cytotoxicity at 10 µM was -4.68%.

As to `O[C@]12CCNC[C@H]1CN(c1ncccc1Cl)CC2`, the cytotoxicity at 10 µM amounted to 10.2%.

With `CC(C)[C@H]1COC(=O)N1CC(=O)N1CCN(C(=O)c2ccco2)CC1`, the cytotoxicity at 10 µM came to 4.32%.

Regarding `O=C1CCc2cc(S(=O)(=O)NCc3cc4n(n3)CCCNC4)ccc2N1`, the cytotoxicity at 10 µM was -5.38%.

As for `Cc1cc(=O)n(CC(=O)Nc2cccc(Cl)c2)nc1C`, the cytotoxicity at 10 µM was -6.84%.

Take `Cc1nc(-c2ccccc2C)n(CC(=O)NC2CCCC2)n1`: the cytotoxicity at 10 µM was determined as 5.48%.

`COc1c(CNCc2ccc3c(c2)OCCO3)c(C(C)C)nn1C`: the cytotoxicity at 10 µM was -3.42%.

Regarding `CCN(CC1CCOC1)C(=O)c1cc(F)ccc1N1CCN(C)CC1` (configuration not stated), the cytotoxicity at 10 µM is -7.68%.

Take `Cc1cccc(NS(=O)(=O)c2cc3c(c(C(=O)O)c2)OCCO3)c1`: the cytotoxicity at 10 µM is -3.44%.

Take `CNc1nc(CNC(=O)Nc2cccc(CC(F)(F)F)c2)cs1`: the cytotoxicity at 10 µM was -9.77%.

As for `CC(C)N(Cc1ccccn1)S(=O)(=O)N1CCCC1c1ccco1` (configuration not stated), the cytotoxicity at 10 µM was -3.92%.

In the case of `O=C(NCCn1ccnc1)N1CCCC1c1cccs1` (configuration not stated), the cytotoxicity at 10 µM is -7.51%.

For the molecule `NC(=O)Cn1cc(NC(=O)N2CCN(c3ccc(F)cc3)CC2)cn1`, the cytotoxicity at 10 µM is -12.9%.

For `CNc1cc(N2CCCC2CNCc2cnc(C)s2)ncn1` (configuration not stated), the cytotoxicity at 10 µM is -3.78%.

As to `CC1CCN(C(=O)c2cccc3ncccc23)CC1`, the cytotoxicity at 10 µM turned out to be 4.21%.

`O=C(NCc1cccnc1-n1cccn1)C1CC(=O)N(CC2CC2)C1` (configuration not stated): the cytotoxicity at 10 µM amounted to 2.77%.

Regarding `CC(C)CC(=O)N[C@H](C)c1c(-c2ccc(Cl)cc2)noc1C(=O)O`, the cytotoxicity at 10 µM is 4.76%.

On to `Cc1ccc(CN2CCn3c(CN(C)C(C)C)cnc3C2)s1`, for which the cytotoxicity at 10 µM was 8.33%.

In the case of `CN1CC(=O)N(c2cnn(C)c2)CC12CCN(Cc1cccs1)C2` (configuration not stated), the cytotoxicity at 10 µM worked out at 3.48%.

As for `CS(=O)(=O)N1CC[C@@H]2[C@@H]1CCN2Cc1ccc2c(c1)OCO2`, the cytotoxicity at 10 µM was -5.96%.

Regarding `Cc1ccccc1CN1CCC2(CC1)CN(S(=O)(=O)c1ccccc1)C2`, the cytotoxicity at 10 µM was -2.78%.

Turning to `COCCNC(=O)[C@H]1C[C@@H]2CCN(c3ccncn3)C[C@H]2O1`, the cytotoxicity at 10 µM is 2.4%.

As to `CC(C)N1CCO[C@H]2CN(C(=O)Cc3ccsc3)C[C@H]21`, the cytotoxicity at 10 µM is 11.4%.

Consider `O=C(NC[C@]12COC[C@H]1CN(Cc1nccs1)C2)c1ccsc1`, for which the cytotoxicity at 10 µM is 4.09%.

For the molecule `CC(C)N1CCC2(CC1)CC(NCc1ccccn1)c1ccccc1O2` (configuration not stated), the cytotoxicity at 10 µM was found to be 0.806%.

Consider `O=C(Nc1ccccc1)[C@H]1C[C@H]2CN(C(=O)Nc3ccccc3)C[C@@H]1O2`, for which the cytotoxicity at 10 µM was 2.4%.

With `CNC(=O)N1C[C@@H]2C[C@H](C(=O)NCc3cccnc3)[C@H](C1)O2`, the cytotoxicity at 10 µM was 6.43%.

As for `CCc1nccc(CN2CCC(CNC(=O)C3CCC(C)CC3)C2)n1` (configuration not stated), the cytotoxicity at 10 µM was -4.51%.

Consider `O=C(NCc1ccccc1)[C@H]1C[C@H]2CN(C(=O)NC3CCCC3)C[C@@H]1O2`, for which the cytotoxicity at 10 µM stood at 2.17%.
